Series [1] can be described thus: Tmax in plasma of human HCT116 cells xenografted BALB/c mouse at 80 mg/kg, po administered as single dose by LC-MS/MS analysis. The format is ADME, organism-based. In short, it runs like this: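 HCT116-xenografted mice (n = 6 per group) received a single oral 80 mg/kg dose. Blood and tumor were sampled at 0 to 24 h. Plasma was obtained by centrifugation at 3000 rpm for 10 min. Samples were stored at −80 °C and quantified by LC-MS/MS.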

A short description of series [2]: Cmax in plasma of human HCT116 cells xenografted BALB/c mouse at 80 mg/kg, po administered as single dose by LC-MS/MS analysis. It is filed as ADME, organism-based. Also on record: dose 80 mg/kg, route oral. In short, it runs like this: (§1)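 Tumour-bearing mice (n = 6 per group) given one oral dose of 80 mg/kg. Blood and tumour collected into heparinized tubes at 0, 0.25, 0.5, 1, 2, 4, 8, 12 and 24 h. Plasma obtained by centrifugation at 3000 rpm for 10 min. Samples stored at -80 °C and quantified by LC-MS/MS.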
Background: Xenograft models place foreign cells or tissue in a host animal.

A short description of series [3]: Half life in plasma of human HCT116 cells xenografted BALB/c mouse at 80 mg/kg administered as single dose by LC-MS/MS analysis.
Series [4] concerns HCT-116. Briefly: Effect on HSP90 expression in human HCT116 cells up to 10 uM measured after 24 hrs by Western blot analysis. The format is cell-based. The settings on record: hct-116, 24 h. In short, it runs like this:
(§2)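 HCT116 cells treated with 0, 1, 5 or 10 µM for 24 h, or with 10 µM for 0, 4, 12, 24 or 48 h. Lysates separated by SDS-PAGE and blotted. Membranes blocked in 5% milk, primary antibodies overnight at 4 °C, HRP secondaries, chemiluminescent detection.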
(In general: A western blot detects proteins with antibodies after separation by electrophoresis.)

Series [5] in a line: AUC (0 to infinity) in plasma of human HCT116 cells xenografted BALB/c mouse at 80 mg/kg, po administered as single dose by LC-MS/MS analysis. The format is ADME, organism-based. Also on record: dose 80 mg/kg, time infinity, route oral. In outline: as §1
Series [6] has as its system HCT-116. The series is described as follows: Effect on total phosphorylated CDC37 expression in human HCT116 cells up to 10 uM measured after 24 hrs by Western blot analysis. It is filed as ADME, cell-based. Particulars: hct-116, 24 h. In short, it runs like this: as §2
Series [7] can be described thus: Effect on HSP70 in human HCT116 cells at 10 uM measured up to 48 hrs by Western blot analysis. The format is cell-based. In outline: as §2
Series [8] is described as follows: Apparent oral clearance in tumor of human HCT116 cells xenografted BALB/c mouse at 80 mg/kg administered as single dose by LC-MS/MS analysis. The format is ADME, organism-based, Neoplasm. In short, it runs like this: (§3)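 Xenograft mice (n = 6 per group) received a single 80 mg/kg oral dose. Plasma and tumour were sampled over 0–24 h into heparinized tubes and analysed by LC-MS/MS.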

Series [9] is described as follows: Stability of the compound in human plasma assessed as parent compound remaining at 1 uM measured after 10 mins by LC-MS/MS analysis. It is filed as ADME, cell-free. Particulars: read-out: Stability. In short, it runs like this: (§4)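 Compound diluted from 10 mM DMSO stock to 1 μM in mouse or human plasma and held at 37 °C in a water bath. Reactions were stopped with acetonitrile at 0, 10, 30, 60 and 90 min. Parent compound was quantified by LC-MS/MS as % remaining.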

The nature of series [10]: Stability of the compound in human plasma assessed as parent compound remaining at 1 uM measured after 30 mins by LC-MS/MS analysis. The format is ADME, cell-free. The settings on record: read-out: Stability. In outline:
as §4

The subject of series [11] is HCT-116. Briefly: Effect on CDC37 expression in human HCT116 cells up to 10 uM measured after 24 hrs by Western blot analysis. It is filed as cell-based. The settings on record: hct-116, 24 h. In short, it runs like this: as §2
Series [12] is described as follows: Clearance in mouse liver microsomes at 10 uM preincubated for 5 mins followed by NADPH addition by LC-MS/MS analysis. The format is ADME, Microsome. The settings on record: read-out: CLH. In short, it runs like this: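 Compound at 10 µM preincubated 5 min at 37 °C with human or mouse liver microsomes (0.5 mg/mL) in 100 mM phosphate, pH 7.4. Reaction started with 1 mM NADPH, stopped with cold acetonitrile, centrifuged and analysed by LC-MS/MS.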
In general terms: Microsomes from liver hold many membrane-bound enzymes, among them those of drug oxidation.

The nature of series [13]: Stability of the compound in human plasma assessed as parent compound remaining at 1 uM measured after 90 mins by LC-MS/MS analysis. It is filed as ADME, cell-free. The settings on record: read-out: Stability. In short, it runs like this:
as §4

In another series the target is Heat shock protein HSP90 (Homo sapiens, UniProt P07900+P08238). Briefly: Binding affinity to recombinant […] HSP90 N-terminal domain (9 to 236 residues) (unknown origin) expressed in Escherichia coli BL21 (DE3) by isothermal calorimetric method. In outline: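 ITC: 50 µM Hsp90 in the cell and 300 µM compound in the syringe, both in 20 mM Tris-HCl, 150 mM NaCl, pH 7.4. Nineteen injections at 180 s intervals with stirring at 1000 rpm.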

The target in another series is T1, Glucocorticoid receptor (Homo sapiens, UniProt P04150).
T1 sequence (P04150 whole entry): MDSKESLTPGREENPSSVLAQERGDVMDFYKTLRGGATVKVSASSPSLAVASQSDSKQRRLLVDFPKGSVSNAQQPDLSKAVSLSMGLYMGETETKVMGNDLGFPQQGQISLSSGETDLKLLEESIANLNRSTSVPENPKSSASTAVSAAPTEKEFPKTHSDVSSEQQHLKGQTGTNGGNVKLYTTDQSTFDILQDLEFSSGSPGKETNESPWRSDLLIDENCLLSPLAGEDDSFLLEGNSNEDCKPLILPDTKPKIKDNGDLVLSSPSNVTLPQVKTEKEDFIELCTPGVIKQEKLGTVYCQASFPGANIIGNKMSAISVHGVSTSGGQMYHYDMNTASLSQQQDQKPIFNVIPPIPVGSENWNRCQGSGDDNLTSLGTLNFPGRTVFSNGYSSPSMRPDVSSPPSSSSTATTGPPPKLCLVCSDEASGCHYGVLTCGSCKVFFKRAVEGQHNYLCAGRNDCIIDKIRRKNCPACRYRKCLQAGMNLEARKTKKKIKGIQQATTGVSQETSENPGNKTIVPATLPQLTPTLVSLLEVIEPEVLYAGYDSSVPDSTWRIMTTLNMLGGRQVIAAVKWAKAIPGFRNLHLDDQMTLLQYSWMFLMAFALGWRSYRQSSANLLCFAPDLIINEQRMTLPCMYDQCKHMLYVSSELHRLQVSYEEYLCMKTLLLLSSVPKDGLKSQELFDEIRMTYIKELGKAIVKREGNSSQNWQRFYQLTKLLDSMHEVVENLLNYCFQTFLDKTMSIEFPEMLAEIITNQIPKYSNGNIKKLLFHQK
The series is described as follows: Effect on glucocorticoid receptor phosphorylation in human HCT116 cells at 10 uM measured up to 48 hrs by Western blot analysis. The format is ADME, cell-based. In short, it runs like this:
as §2

The test system of series [14] is HCT-116. The series is described as follows: Effect on total phosphorylated CDC37 expression in human HCT116 cells at 10 uM measured up to 48 hrs by Western blot analysis. The settings on record: hct-116, 48 h. The format is ADME, cell-based. In short, it runs like this:
as §2

Series [15] in a line: Apparent oral clearance in plasma of human HCT116 cells xenografted BALB/c mouse at 80 mg/kg administered as single dose by LC-MS/MS analysis. The format is ADME, organism-based. In short, it runs like this:
as §3

Series [16] can be described thus: Half life in plasma of human HCT116 cells xenografted BALB/c mouse at 80 mg/kg, po administered as single dose by LC-MS/MS analysis. It is filed as ADME, organism-based. In short, it runs like this: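 Single oral dose of 80 mg/kg given to BALB/c nude mice (n = 6 per group) carrying flank HCT116 xenografts. Blood and tumor were collected at 0, 0.25, 0.5, 1, 2, 4, 8, 12 and 24 h. Blood went into heparinized tubes and was spun at 3000 rpm for 10 min to give plasma. Samples were stored at -80 °C, then drug levels in plasma and tumor were measured by LC-MS/MS.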

Broadly, the Tmax is the time at which the peak concentration occurs. The term Cmax denotes the peak of the concentration-time curve. By AUC(0-inf) is commonly meant the area under the concentration-time curve extrapolated to infinity. In general, CL/F refers to the apparent clearance, not corrected for the fraction that reaches the circulation. A word on the Kd: it is the constant that tells how readily two partners part at equilibrium. By half-life is commonly meant the time needed for the level to fall by half in the phase considered. Low readings indicate rapid decline, high ones slow decline. Turning to `Cc1cc(C)c(S(=O)(=O)N(CC(=O)O)c2ccc(Nc3ccnc(N4CCNCC4)n3)cc2)c(C)c1`, the Tmax in [1] was found to be 0.5 h. In series [2], this compound showed a Cmax of 308 µg/mL. Further, the T1/2 in [3] was 1.46 h. For the same compound, the Activity result (with HCT-116 [4]; in the series on HCT-116 [6]; in series [7]; with HCT-116 [11]; on Glucocorticoid receptor; in the series on HCT-116 [14]) was “Non-Toxic” throughout. The AUC(0-inf) in series [5] is 536 µg·h/mL. Further, the values for the CL/F in [8] and in [15] were 9.93 mL/min/kg and 3.11 mL/min/kg, respectively. Also, the remaining at 10 min, 1 µM in series [9] came out at 98%. Further, the remaining at 0.5 h, 1 µM in series [10] came to 104%. Further, the microsomal CLint at 10 µM in series [12] worked out at 10.3 µL/min/mg. For the same compound, the remaining at 1.5 h, 1 µM in [13] stood at 103%. At Heat shock protein HSP90, the Kd was found to be 630 nM. This compound also had a half-life in series [16] of 1.46 h.

The values above are taken from ChEMBL document CHEMBL4376883, “Discovery and Optimization of Small Molecules Targeting the Protein-Protein Interaction of Heat Shock Protein 90 (Hsp90) and Cell Division Cycle 37 as Orally Active Inhibitors for the Treatment of Colorectal Cancer” (J Med Chem, 2020).
